Assay [1] relates to Staphylococcus aureus. The experiment in a line: Antibacterial activity against Staphylococcus aureus assessed as growth inhibition after 24 hrs by broth dilution method. The class given is functional. The gist of the method: (§1)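 Serial broth dilution in 96-well microtitre plate, compounds from 50 µg/mL top concentration (stocks 50 mg/mL in DMSO); methicillin positive control for S. aureus (from 50 µg/mL), […]. Incubation 37 °C, 24 h; MIC taken as lowest concentration giving complete growth inhibition.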

The subject of another assay is Escherichia coli. The experiment in a line: Antibacterial activity against Escherichia coli assessed as growth inhibition after 24 hrs by broth dilution method. The class given is functional. An outline of the steps:
as §1
(In general: In broth dilution the organism is exposed to a series of concentrations in liquid medium.)

The next assay relates to HaCaT. The experiment in a line: Cytotoxicity against human HaCaT cells assessed as cell shrinkage after 24 hrs by SRB assay. The class given is cell-based. An outline of the steps: (§2)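 HaCaT keratinocytes and NE3 normal esophageal cells trypsinised, washed, resuspended at about 1×10^5 cells/mL, seeded in 96-well plates 24 h, then exposed 24 h to compounds from 50 µg/mL; doxorubicin 4 µg/mL positive control, 0.1% DMSO vehicle. SRB staining after TCA fixation, absorbance 575 nm; three independent experiments in triplicate, mean ± SD.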
Background: The SRB assay estimates cell density from bound dye.

In assay [2] the test system is Staphylococcus aureus. The assay is described as follows: Antibacterial activity against Staphylococcus aureus assessed as growth inhibition at 50 ug/mL after 24 hrs. The class given is functional. The gist of the method: (§3)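 Agar well diffusion: S. aureus diluted in broth, plated on nutrient agar, wells punched with sterile pipette and loaded with compound (amount per well as in line) or methicillin positive control. Incubation 37 °C, 24 h; inhibition zone recorded as radius in mm, mean ± SD of three results.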

Assay [3] in a line: Cytotoxicity against human NE3 cells assessed as cell shrinkage after 24 hrs by SRB assay. The class given is cell-based. The gist of the method: as §2
In assay [4] the test system is Staphylococcus aureus. The assay is described as follows: Antibacterial activity against Staphylococcus aureus assessed as growth inhibition at 15 ug/mL after 24 hrs. The settings on record: read-out: IZ. The class given is functional. The gist of the method:
as §3

Assay [5] deals with Staphylococcus aureus. The assay is described as follows: Antibacterial activity against Staphylococcus aureus assessed as growth inhibition at 5 ug/mL after 24 hrs. The class given is functional. The settings on record: read-out: IZ. The gist of the method: as §3

In brackets after ≈: the same amount, converted by molar mass.

For the compound `Cc1ccc2cccc(OCc3ccccc3)c2n1`, the minimal inhibitory concentration (MIC) with Staphylococcus aureus [1] and in the assay on Escherichia coli was above 50 µg/mL each time.

For the compound `O=Cc1ccc2cccc(O)c2n1`, the IC50 in the assay with HaCaT turned out to be 19.1 µg/mL (≈ 111 µM); in assay [3], 16.1 µg/mL (≈ 92.7 µM). For the same compound, the “inhibition zone (IZ)” value with Staphylococcus aureus [2] is reported as 7.5 mm. The MIC with Staphylococcus aureus [1] was 50 µg/mL (≈ 289 µM); in the assay with Escherichia coli, above 50 µg/mL.

Consider `Cc1ccc2cccc(OCCN3CCCCC3)c2n1`, for which the MIC in the assay with Staphylococcus aureus [1] and with Escherichia coli was above 50 µg/mL each time.

On to `CCOc1cccc2ccc(C)nc12`, for which the minimal inhibitory concentration (MIC) in the assay on Staphylococcus aureus [1] and with Escherichia coli was above 50 µg/mL in each case.

For the compound `COc1cccc2ccc(C)nc12`, the minimum inhibitory concentration (MIC) with Staphylococcus aureus [1] and with Escherichia coli was above 50 µg/mL in each case.

Regarding `CCCCOc1cccc2ccc(C)nc12`, the minimum inhibitory concentration (MIC) in the assay with Staphylococcus aureus [1] and in the assay with Escherichia coli was above 50 µg/mL throughout.

Regarding `Cl.O=Cc1ccc2cccc(O)c2n1`, the IC50 in the assay with HaCaT was determined as 22.5 µg/mL; in assay [3], 18.1 µg/mL. Further, the zone of inhibition at 50 µg/mL in the assay on Staphylococcus aureus [2] (Staphylococcus aureus, 24 h, read-out: IZ) came out at 4.4 mm. Besides, the MIC in the assay with Staphylococcus aureus [1] was 50 µg/mL; in the assay with Escherichia coli it was above 50 µg/mL.

In the case of `CC1(C)S[C@@H]2[C@H](NC(=O)[C@H](N)c3ccccc3)C(=O)N2[C@H]1C(=O)O` [AMPICILLIN], the MIC in the assay with Escherichia coli came out at 7.5 µg/mL (≈ 21.5 µM).

With `Cc1ccc2c(Br)cc(Br)c(O)c2n1` [BROQUINALDOL], the 50% inhibitory concentration (IC50) with HaCaT amounted to 22.5 µg/mL (≈ 70.9 µM); in assay [3], 18.6 µg/mL (≈ 58.7 µM). The results for the MIC with Staphylococcus aureus [1] and in the assay with Escherichia coli were 6.25 µg/mL (≈ 19.7 µM) and above 50 µg/mL, respectively. The zone of inhibition at 15 µg/mL in the assay with Staphylococcus aureus [4] came to 7.43 mm.

`COc1cccc2c1C(=O)c1c(O)c3c(c(O)c1C2=O)C[C@@](O)(C(=O)CO)C[C@@H]3O[C@H]1C[C@H](N)[C@H](O)[C@H](C)O1` [DOXORUBICIN]: the 50% inhibitory concentration (IC50) in the assay on HaCaT stood at 3.26 µg/mL (≈ 6 µM); in assay [3], 1.89 µg/mL (≈ 3.48 µM).

On to `COc1cccc(OC)c1C(=O)N[C@@H]1C(=O)N2[C@@H]1SC(C)(C)[C@@H]2C(=O)O` [METHICILLIN], for which the zone of inhibition at 5 µg/mL in the assay on Staphylococcus aureus [5] is 10.8 mm. Moreover, in the assay on Staphylococcus aureus [1], the minimum inhibitory concentration (MIC) came out at 3.12 µg/mL (≈ 8.21 µM).

As a reminder, the MIC is the lowest concentration that inhibits growth of the organism. What is called IC50 is the concentration that inhibits the measured activity by half.

These data come from ChEMBL document CHEMBL3098006, “Preparation of 8-hydroxyquinoline derivatives as potential antibiotics against Staphylococcus aureus” (Bioorg Med Chem Lett, 2014).
